Active and inactive are the calls of the source. No cut-off for these calls is given here.
Experiments:
Leukemia cell [1] = experiment: Reduction in basal oxygen consumption rate of mitochondria in human leukemia cells at 300 uM after 3 hrs by seahorse analyzer; format: functional
Method in brief: (§1)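 Leukemic cells were treated for 3 h at 300 μM, then plated at 3 × 10^5 cells/well on poly-L-lysine. They were held 1 h at 37 °C without CO2 and run on an XFe96 Mito stress test. Additions were made sequentially: oligomycin 1.0 μM, FCCP 1.0 μM, then antimycin A plus rotenone at 1.0 μM each. OCR was expressed as pmol O2/min and normalized to cell number. Coupling efficiency and spare capacity were calculated after subtracting non-mitochondrial OCR. Data are from six independent experiments.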

[2] = (§2) Cytotoxicity against human MEC2 cells after 48 hrs by MTT assay; format: functional, cell-based; settings: MEC2, 48 h
Method in brief: (§3)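 Cells seeded at 1 × 10^6 cells/mL. JVM-2, MAVER and HL-60 were grown in RPMI-1640; MEC-1 and MEC-2 were grown in IMDM. Primary cells were grown in RPMI-1640. All media carried 10% FBS, L-glutamine and penicillin/streptomycin. Test agents were added at 3–300 μM, and DCA at 1–30 mM.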

MEC2 = experiment: as §2; format: functional, cell-based; method in brief: as §3
PBMC = experiment: Cytotoxicity against human PBMC cells after 48 hrs by MTT assay; format: cell-based; method in brief: as §3
Leukemia cell [3] = experiment: Reduction in maximal oxygen consumption rate of mitochondria in human leukemia cells pretreated at 300 uM for 3 hrs followed by FCCP addition by seahorse analyzer; format: functional; method in brief: as §1
[4] = Cell cycle arrest in human JVM2 cells assessed as accumulation at S phase at 300 uM after 48 hrs by BrdU/PI-staining based FACS analysis (reference value: 40%); format: functional; settings: JVM-2
JVM-2 [5] = experiment: Induction of apoptosis in human JVM2 cells assessed as early apoptotic cells at 300 uM after 48 hrs by annexin V-FITC/PI-staining based FACS analysis (reference value: 1.6%); format: functional
[6] = (§4) Cytotoxicity against human Maver1 cells after 48 hrs by MTT assay; format: functional, cell-based; settings: Maver1, 48 h; method in brief: as §3
Maver1 = experiment: as §4; format: functional, cell-based; method in brief: as §3
[7] = (§5) Cytotoxicity against human JVM2 cells after 48 hrs by MTT assay; format: functional, cell-based; settings: JVM-2, 48 h; method in brief: as §3
JVM-2 [8] = experiment: as §5; format: functional, cell-based; method in brief: as §3
Plasma [9] = experiment: Retention time in BALB/c mouse plasma at 57 mg/kg, sc after 4 hrs by HPLC-MS analysis; format: ADME, organism-based; settings: in vivo
Method in brief: (§6)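 Female BALB/c mice, 8 weeks old (n = 12), received one sc dose of 57 mg/kg in 200 μL PBS/25% DMSO. Tail-vein blood was drawn at 1, 2.5, 4, 5.5, 7, 16 and 24 h, and plasma was stored at −80 °C. Plasma (100 μL) was diluted in 300 μL acetonitrile/water/TFA and filtered. It was then analysed by nano-HPLC-MS on a C-18 column, using a 15-min water-to-acetonitrile gradient with 0.1% formic acid.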

Plasma [10] = experiment: Drug metabolism in BALB/c mouse plasma at 57 mg/kg, sc after >5 hrs by HPLC-MS analysis; format: ADME, organism-based; settings: in vivo; method in brief: as §6
[11] = (§7) Cytotoxicity against human MEC1 cells after 48 hrs by MTT assay; format: functional, cell-based; settings: MEC1, 48 h; method in brief: as §3
MEC1 = experiment: as §7; format: functional, cell-based; method in brief: as §3
B-CLL = experiment: Induction of p21 protein level in human primary B-CLL cells at 300 uM after 24 to 48 hrs by Western blot analysis; format: functional, cell-based
Method in brief: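 Primary B-CLL patient cells treated 24 or 48 h, lysed and analysed by Western blot using anti-p21 (C-19) antibody to detect p21 protein induction.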

JVM-2 [12] = experiment: Induction of apoptosis in human JVM2 cells assessed as late apoptotic cells at 300 uM after 48 hrs by annexin V-FITC/PI-staining based FACS analysis (reference value: 11%); format: functional
[13] = Induction of apoptosis in human primary B-CLL cells assessed as late apoptotic cells at 300 uM after 48 hrs by annexin V-FITC/PI-staining based FACS analysis (reference value: 8.5%); format: functional
[14] = Induction of apoptosis in human primary B-CLL cells assessed as early apoptotic cells at 300 uM after 48 hrs by annexin V-FITC/PI-staining based FACS analysis (reference value: 10.7%); format: functional
Leukemia cell [15] = experiment: Reduction in mitochondrial spare respiratory capacity in human leukemia cells pretreated at 300 uM for 3 hrs followed by antimycin A/rotenone addition by seahorse analyzer; format: functional, cell-based; method in brief: as §1
Plasma [16] = experiment: Metabolic stability in BALB/c mouse plasma assessed as compound remaining at 57 mg/kg, sc after >5 hrs by HPLC-MS analysis; format: ADME, organism-based; settings: in vivo; method in brief: as §6
[17] = (§8) Cytotoxicity against human HL60 cells after 48 hrs by MTT assay; format: functional, cell-based; settings: HL-60, 48 h; method in brief: as §3
HL-60 = experiment: as §8; format: functional, cell-based; method in brief: as §3
Leukemia cell [18] = experiment: Reduction in mitochondrial coupling efficiency in human leukemia cells pretreated at 300 uM for 3 hrs followed by antimycin A/rotenone addition by seahorse analyzer; format: functional, cell-based; method in brief: as §1
[19] = Upregulation of p21 mRNA expression in human primary B-CLL cells at 300 uM after 24 to 48 hrs by qRT-PCR analysis; format: functional, cell-based
JVM-2 [20] = experiment: Induction of apoptosis in human JVM2 cells assessed as early apoptotic cells at 10 mM after 48 hrs by annexin V-FITC/PI-staining based FACS analysis (reference value: 1.6%); format: functional
Method in brief: (§9)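 JVM-2 cells seeded at 1 × 10^6 cells/mL in RPMI-1640 with 10% FBS and treated 48 h. Annexin V-FITC/PI staining read by flow cytometry, giving percentage of apoptotic leukemic cells. Mean ± SD of at least three independent experiments; p < 0.05 versus untreated cultures.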

[21] = Induction of apoptosis in human primary B-CLL cells assessed as late apoptotic cells at 30 mM after 48 hrs by annexin V-FITC/PI-staining based FACS analysis (reference value: 8.5%); format: functional
[22] = Cell cycle arrest in human JVM2 cells assessed as accumulation at S phase at 30 mM after 48 hrs by BrdU/PI-staining based FACS analysis (reference value: 40%); format: functional; settings: JVM-2
[23] = Induction of apoptosis in human primary B-CLL cells assessed as early apoptotic cells at 30 mM after 48 hrs by annexin V-FITC/PI-staining based FACS analysis (reference value: 10.7%); format: functional
JVM-2 [24] = experiment: Induction of apoptosis in human JVM2 cells assessed as late apoptotic cells at 10 mM after 48 hrs by annexin V-FITC/PI-staining based FACS analysis (reference value: 11%); format: functional; method in brief: as §9
[25] = Cytotoxicity against human Maver1 cells at 3 to 300 uM uM after 48 hrs by MTT assay; format: cell-based; settings: maver1, 48 h; method in brief: as §3
[26] = Cytotoxicity against human JVM2 cells at 3 to 300 uM after 48 hrs by MTT assay; format: cell-based; settings: jvm-2, 48 h; method in brief: as §3
[27] = Cytotoxicity against human MEC1 cells at 3 to 300 uM after 48 hrs by MTT assay; format: cell-based; settings: mec1, 48 h; method in brief: as §3
[28] = Cytotoxicity against human HL60 cells at 3 to 300 uM after 48 hrs by MTT assay; format: cell-based; settings: hl-60, 48 h; method in brief: as §3
[29] = Cytotoxicity against human MEC2 cells at 3 to 300 uM after 48 hrs by MTT assay; format: cell-based; settings: mec2, 48 h; method in brief: as §3
[30] = Cytotoxicity against human MEC1 cells at 30 uM after 48 hrs by MTT assay; format: cell-based; settings: mec1, 48 h; method in brief: as §3
[31] = Cytotoxicity against human JVM2 cells at 30 uM after 48 hrs by MTT assay; format: cell-based; settings: jvm-2, 48 h; method in brief: as §3
[32] = Cytotoxicity against human Maver1 cells at 30 uM after 48 hrs by MTT assay; format: cell-based; settings: maver1, 48 h; method in brief: as §3
[33] = Cytotoxicity against human MEC2 cells at 30 uM after 48 hrs by MTT assay; format: cell-based; settings: mec2, 48 h; method in brief: as §3
[34] = Cytotoxicity against human HL60 cells at 30 uM after 48 hrs by MTT assay; format: cell-based; settings: hl-60, 48 h; method in brief: as §3

Structure (SMILES) | Activity (Leukemia cell [1]) | IC50 [2] | Activity [4] | Activity (JVM-2 [5]) | IC50 [6] | IC50 [7] | IC50 [11] | Activity (B-CLL) | Activity (JVM-2 [12]) | IC50 [17] | Activity [19] | Activity [25] | Activity [26] | Activity [27] | Activity [28] | Activity [29] | further results
C[N+](CCNC(=O)C(Cl)Cl)(CCNC(=O)C(Cl)Cl)CCNC(=O)C(Cl)Cl | inactive | – | – | – | – | – | – | – | – | – | – | – | – | – | – | – | –
O=C(NCCN(CCNC(=O)C(Cl)Cl)CCNC(=O)C(Cl)Cl)C(Cl)Cl | Active | 370 µM | 22% | 1.1% | 550 µM | 410 µM | 400 µM | Active | 25.5% | 340 µM | Active | – | – | – | – | – | Activity (MEC2): Dose-dependent effect; IC50 (PBMC): 1260 µM; Activity (Leukemia cell [3]): Active; Activity (Maver1): Dose-dependent effect; Activity (JVM-2 [8]): Dose-dependent effect; Retention_time (Plasma [9]): 0.455 min; Drug metabolism (Plasma [10]): metabolite_notdetected; Activity (MEC1): Dose-dependent effect; Activity [13]: 42.8%; Activity [14]: 14.4%; Activity (Leukemia cell [15]): Active; Stability (Plasma [16]): Stable; Activity (HL-60): Dose-dependent effect; Activity (Leukemia cell [18]): Active
O=C(O)C(Cl)Cl [DICHLOROACETIC ACID] | – | 12200 µM | – | – | 11800 µM | 11500 µM | 8290 µM | Active | – | 13900 µM | Active | – | – | – | – | – | Activity (JVM-2 [20]): 2.8%; Activity [21]: 45.4%; Activity [22]: 15%; Activity [23]: 20.7%; Activity (JVM-2 [24]): 26.8%
CC(C)(C)OC(=O)NCCN(CCNC(=O)OC(C)(C)C)CCNC(=O)OC(C)(C)C | – | – | 41% | 1.3% | – | – | – | – | 10.9% | – | – | Non-toxic | Non-toxic | Non-toxic | Non-toxic | Non-toxic | –
CC(C)(C)OC(=O)NCC[N+](C)(CCNC(=O)OC(C)(C)C)CCNC(=O)OC(C)(C)C.[I-] | – | – | – | – | – | – | – | – | – | – | – | Non-toxic | Non-toxic | Non-toxic | Non-toxic | Non-toxic | –
CC(=O)OCC(COC(C)=O)(COC(C)=O)NC(=O)CCCCC[P+](c1ccccc1)(c1ccccc1)c1ccccc1.[Br-] | – | – | – | – | – | – | – | – | – | – | – | – | – | – | – | – | Activity [30]: Toxic; Activity [31]: Toxic; Activity [32]: Toxic; Activity [33]: Toxic; Activity [34]: Toxic
